The source made the active and inactive calls. No cut-off for these calls is given here.

For 38 compounds, IC50 and inhibition results are on record in ChEMBL document CHEMBL3352266.

Test [1] deals with T1, Myeloperoxidase (Homo sapiens, UniProt P05164).
T1 sequence (P05164 whole entry): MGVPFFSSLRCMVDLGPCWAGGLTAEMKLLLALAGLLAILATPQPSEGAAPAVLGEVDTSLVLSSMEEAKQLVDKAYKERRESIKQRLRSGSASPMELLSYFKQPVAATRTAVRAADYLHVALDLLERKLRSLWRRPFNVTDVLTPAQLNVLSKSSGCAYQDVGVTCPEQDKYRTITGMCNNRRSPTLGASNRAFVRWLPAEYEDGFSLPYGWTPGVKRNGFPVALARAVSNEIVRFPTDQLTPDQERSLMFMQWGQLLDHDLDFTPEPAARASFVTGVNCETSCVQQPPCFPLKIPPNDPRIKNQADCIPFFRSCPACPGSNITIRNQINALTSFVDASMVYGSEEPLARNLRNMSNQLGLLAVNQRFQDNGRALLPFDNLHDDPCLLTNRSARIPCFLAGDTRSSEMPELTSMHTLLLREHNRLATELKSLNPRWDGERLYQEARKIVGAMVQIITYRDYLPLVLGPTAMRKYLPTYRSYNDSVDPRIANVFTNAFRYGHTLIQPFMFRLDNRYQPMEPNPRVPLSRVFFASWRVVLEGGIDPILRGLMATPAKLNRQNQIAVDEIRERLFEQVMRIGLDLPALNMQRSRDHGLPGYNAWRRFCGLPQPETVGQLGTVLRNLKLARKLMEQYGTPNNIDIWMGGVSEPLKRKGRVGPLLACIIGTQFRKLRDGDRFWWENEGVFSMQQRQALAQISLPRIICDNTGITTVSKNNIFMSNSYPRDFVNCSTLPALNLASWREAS
In words: Inhibition of myeloperoxidase (unknown origin) assessed as reduction in enzymatic hypochlorous acid production by spectrophotometry based taurine chlorination assay. The class given is single protein. An outline of the steps:
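Started with 40 μM H2O2 and stopped after 5 min with catalase. Developed with an equal volume of 500 uM TMB and 100 μM NaI in 300 mM acetate, pH 5.4. Absorbance read at 650 nm. IC50 given as mean of ≥3 trials ± SD.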

In test [2] the target is T2, Myeloperoxidase (Homo sapiens) (UniProt P05164).
T2 sequence (whole entry): T1 sequence (P05164 whole entry)
The test is described as follows: Inhibition of myeloperoxidase (unknown origin) assessed as reduction in H2O2 consumption by H2O2-specific electrode based assay. In short, it runs like this: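 An H2O2-specific electrode sat in a continuously stirred vessel holding 30 μM H2O2, 154 mM NaCl and varied inhibitor concentrations in 10 mM phosphate buffer, pH 7.4. H2O2 concentration was followed in real time to derive IC50.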

For `CCCCn1nc2ccccc2c1OC`, the IC50 – broadly, the midpoint of a concentration-inhibition curve – in test [1] came out at 910 nM. The inhibition entry in test [2] was “Active”.

`CCCCCCCCn1[nH]c2ccccc2c1=O`: the IC50 in test [1] was more than 10000 nM.

For the compound `COCCOc1c2ccccc2nn1C(C)C`, in test [1], the IC50 was found to be 1400 nM.

Take `CC1(C)COc2c3ccccc3nn21`: in test [1], the 50% inhibitory concentration (IC50) was 1030 nM.

For `COc1c2ccccc2nn1CCCCO`, the IC50 in test [1] amounted to 1790 nM.

As to `CC(C)n1c(=O)c2ccccc2n1S(C)(=O)=O`, in test [1], the half-inhibitory concentration (IC50) is more than 10000 nM.

`c1c2c(cc3c4n(nc13)CCCO4)OCO2`: the IC50 in test [1] was 403 nM. Also, the inhibition entry in test [2] is “Active”.

On to `c1ccc2c3n(nc2c1)CCS3`, for which, in test [1], the IC50 was 94 nM. For the same compound, in test [2], the inhibition result was “Active”.

As for `CCCCn1[nH]c2ccccc2c1=O`, the IC50 in test [1] came out at 792 nM. In addition, the inhibition result in test [2] was “Active”.

On to `c1ccc2c3n(nc2c1)CCCS3`, for which, in test [1], the IC50 worked out at 213 nM. For the same compound, the inhibition result in test [2] is “Active”.

Regarding `c1ccc2c3n(nc2c1)CCCO3`, the IC50 in test [1] came to 359 nM. The inhibition entry in test [2] was “Active”.

Consider `CCCCCCCCn1nc2ccccc2c1OC`, for which, in test [1], the IC50 is more than 10000 nM.

`CC1COc2c3ccccc3nn21` (configuration not stated): the concentration for half-maximal inhibition (IC50) in test [1] amounted to 900 nM. In addition, the inhibition entry in test [2] was “Active”.

For `C#Cc1ccc(-n2nc3ccccc3c2OC)cc1`, the IC50 in test [1] was 1100 nM.

For the compound `COc1c2ccccc2nn1-c1cccc(I)c1`, in test [1], the IC50 was found to be 1660 nM.

With `CC(C)n1c(=O)c2ccccc2n1CC(=O)N1CCOCC1`, in test [1], the half-maximal inhibitory concentration (IC50) is more than 10000 nM.

In the case of `CCCCn1nc2ccccc2c1OCC`, the IC50 in test [1] was found to be 807 nM. For the same compound, the inhibition result in test [2] was “Active”.

On to `COc1c2ccccc2nn1-c1cccc(Cl)c1`, for which, in test [1], the IC50 came out at 4770 nM.

As to `c1c2c(cc3c4n(nc13)CCS4)OCO2`, the IC50 in test [1] worked out at 87 nM. The inhibition result in test [2] is “Active”.

As for `CC(=O)OCC(C)n1[nH]c2ccccc2c1=O` (configuration not stated), in test [1], the IC50 came to 2120 nM.

Turning to `CC(=O)OCC(C)n1c(=O)c2ccccc2n1C(C)=O` (configuration not stated), the IC50 in test [1] was more than 10000 nM.

In the case of `COc1c2ccccc2nn1-c1ccccc1`, the IC50 in test [1] amounted to 2030 nM.

As to `CC(C)n1[nH]c2ccccc2c1=O`, the IC50 in test [1] came to 660 nM. The inhibition entry in test [2] was “Active”.

As for `c1ccc2c(c1)COc1c3ccccc3nn1-2`, the IC50 in test [1] turned out to be 4150 nM.

Regarding `COc1c2ccccc2nn1CCCCCO`, the IC50 in test [1] was determined as 1540 nM.

As to `COc1c2ccccc2nn1-c1ccc(I)cc1`, the IC50 in test [1] is 2000 nM.

For the compound `CCCCCCCCn1nc2ccccc2c1OCC`, the concentration for half-maximal inhibition (IC50) in test [1] is more than 10000 nM.

In the case of `CCCCCn1nc2ccccc2c1OC`, in test [1], the IC50 turned out to be 3880 nM.

Take `CC(CBr)n1c(=O)c2ccccc2n1CC(=O)N1CCOCC1` (configuration not stated): the IC50 in test [1] is more than 10000 nM.

Turning to `c1c2c(cc3c4n(nc13)CCCS4)OCO2`, the IC50 in test [1] worked out at 140 nM. For the same compound, the inhibition entry in test [2] is “Active”.

Turning to `CC(CCl)n1c(=O)c2ccccc2n1S(C)(=O)=O` (configuration not stated), the IC50 in test [1] was more than 10000 nM.

Turning to `COCCn1nc2ccccc2c1OC`, in test [1], the IC50 stood at 1080 nM.

For the compound `COc1c2cc3c(cc2nn1C(C)C)OCO3`, the IC50 in test [1] is 711 nM. Also, the inhibition entry in test [2] was “Active”.

`O=c1c2ccccc2[nH]n1CCCO`: the IC50 in test [1] came out at 1950 nM.

Take `O=c1c2ccccc2[nH]n1CCO`: in test [1], the IC50 is 2470 nM.

On to `COc1c2ccccc2nn1C(C)C`, for which, in test [1], the half-maximal inhibitory concentration (IC50) was 704 nM. For the same compound, in test [2], the inhibition entry is “Active”.

Turning to `CC(=O)n1c2ccccc2c(=O)n1C(C)C`, the IC50 in test [1] is more than 10000 nM.

On to `CCOc1c2ccccc2nn1C(C)C`, for which the IC50 in test [1] was determined as 722 nM. In test [2], the inhibition result is “Active”.
